These results are taken from ChEMBL document CHEMBL1122886, “Nucleoside conjugates. 6. Synthesis and comparison of antitumor activity of 1-beta-D-arabinofuranosylcytosine conjugates of corticosteroids and selected lipophilic alcohols” (1985).

The species named for experiment [1] is Mus musculus. Briefly: Dose producing greatest increase in life span of mice bearing lymphoid leukemia, treatment schedule is 1-5 qd. The format is functional. The procedure, abridged:
(§1)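 C3D2F1/J mice (C3H/HEJ female × DBA/2J male), groups of six, av wt 25 g, inoculated ip with 1 × 10^6 L1210 cells. Daily ip treatment (qd 1-5 or qd 1-9) started 24 h after inoculation, over a wide dose range. Mice observed daily until death or 45 days. ILS = (T/C − 1) × 100. Active range is doses giving ILS ≥25%; optimum dose gives the greatest ILS.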

The species entered for experiment [2] is Mus musculus. As to the kind of experiment: Weight change observed on day 8 in mice bearing lymphoid leukemia, treatment schedule is 1-5 qd. It is filed as functional. In short, it runs like this: (§2)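 C3D2F1/J mice (C3H/HEJ female × DBA/2J male), groups of six, average weight 25 g, were inoculated ip with 1 × 10^6 L1210 cells. Ip treatment began 24 h after inoculation, daily on days 1-5 or 1-9, over a wide dose range. Mice were observed daily until death or 45 days. Body-weight change was recorded, and ILS was calculated as (T/C − 1) × 100.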

Experiment [3] deals with L1210. As to the kind of experiment: Percent hydrolysis by phosphodiesterase I at 24-h incubation after 30-minutes incubation. It is filed as functional, Mus musculus.
Experiment [4] is filed under the species Mus musculus. Briefly: Number of animals survived after 30-days in mice bearing lymphoid leukemia, treatment schedule is 1-5 qd. It is filed as functional. The procedure, abridged: as §1
Experiment [5] concerns L1210. Briefly: In vitro cytotoxicity with cleavage by phosphodiesterase-I concentration for 50% loss of viability was determined at 72 hours. The format is functional. The settings on record: Mus musculus, L1210, 72 h; read-out: ED50 (the source's name).
The species named for experiment [6] is Mus musculus. As to the kind of experiment: Percent increase in life span in mice bearing lymphoid leukemia, treatment schedule is 1-5 qd. The format is functional. The procedure, abridged: as §1
For experiment [7], the system named is Mus musculus. As to the kind of experiment: Dose producing greatest increase in life span >/=25% in mice bearing lymphoid leukemia, treatment schedule is 1-9 qd; 40-80 [mg(umol)/kg] /day. The format is functional. In short, it runs like this:
as §1

Experiment [8] concerns Mus musculus. Briefly: In vivo antitumor activity against intraperitoneally inoculated L1210 lymphoid leukemic mice (Weight change observed on day 8.Treatment schedule is 1-9 qd). It is filed as functional. The procedure, abridged: as §2
Experiment [9] deals with Mus musculus. As to the kind of experiment: In Vivo Antitumor activity against intraperitoneally inoculated L1210 Lymphoid leukemic mice. Percent increase in life span. Treatment schedule is 1-9 qd. The format is functional. In short, it runs like this:
as §1

Experiment [10] has as its system Mus musculus. As to the kind of experiment: Dose producing greatest increase in life span >/=25% in mice bearing lymphoid leukemia, treatment schedule is 1-5 qd; 20-80 [mg(umol)/kg] /day. The format is functional. In short, it runs like this: as §1
In experiment [11] the test system is Mus musculus. Briefly: In vivo antitumor activity against intraperitoneally inoculated L1210 Lymphoid leukemic mice (Dose producing greatest increase in life span, treatment schedule is 1- 9 qd). It is filed as functional. In short, it runs like this:
as §1

Experiment [12] relates to Mus musculus. As to the kind of experiment: In Vivo Antitumor activity against intraperitoneally inoculated L1210 Lymphoid leukemic mice. Number of animals survived after 30-days. Treatment schedule is 1-9 qd. It is filed as functional. In short, it runs like this: as §1
Experiment [13] has as its system Mus musculus. As to the kind of experiment: Dose producing greatest increase in life span >/=25% in mice bearing lymphoid leukemia, treatment schedule is 1-5 qd; 40-60 [mg(umol)/kg] /day. The format is functional. The procedure, abridged: as §1
Experiment [14] concerns Mus musculus. Briefly: Dose producing greatest increase in life span >/=25% in mice bearing lymphoid leukemia, treatment schedule is 1-5 qd; 20-60 [mg(umol)/kg] /day. It is filed as functional. In short, it runs like this: as §1
For experiment [15], the species on record is Mus musculus. Briefly: Percent increase in life span in mice bearing lymphoid leukemia, treatment schedule is 1-9 qd. The format is functional. In short, it runs like this:
as §1

Experiment [16] is filed under the species Mus musculus. Briefly: Number of animals survived after 30-days in mice bearing lymphoid leukemia, treatment schedule is 1-9 qd. The format is functional. In short, it runs like this:
as §1

Experiment [17] deals with Mus musculus. Briefly: Dose producing greatest increase in life span >/=25% in mice bearing lymphoid leukemia, treatment schedule is 1-9 qd; 5-20 [mg(umol)/kg] /day. The format is functional. In short, it runs like this: as §1
The subject of experiment [18] is Mus musculus. Briefly: Dose producing greatest increase in life span >/=25% in mice bearing lymphoid leukemia, treatment schedule is 1-5 qd; 5-80 [mg(umol)/kg] /day. The format is functional. The procedure, abridged: as §1

In turn, `CCCCCCCCCCCCCCCCOP(=O)(O)OC[C@H]1O[C@@H](n2ccc(N)nc2=O)[C@@H](O)[C@@H]1O` registered an Optimal dose in the experiment listed under Mus musculus [1] of 20 mg/kg/day. Besides, the Weight change in the experiment listed under Mus musculus [2] is listed as -4.75 g mouse-1 on day 8. For the same compound, in the experiment with L1210 [3], the Hydrolysis was 0%. In the experiment listed under Mus musculus [4], this compound yielded a No. of survivors of 0. In the experiment with L1210 [5], the EC50 worked out at 16500 nM. The ILS in the experiment filed under Mus musculus [6] is -22%.
`Nc1ccn([C@@H]2O[C@H](COP(=O)(O)OCCC34CC5CC(CC(C5)C3)C4)[C@@H](O)[C@@H]2O)c(=O)n1` displayed an Optimal dose in the experiment filed under Mus musculus [1] of 40 mg/kg/day. In the experiment listed under Mus musculus [2], this compound returned a Weight change of 0.87 g mouse-1 on day 8. This compound registered a Hydrolysis in the experiment on L1210 [3] of 25%. In the experiment listed under Mus musculus [4], this compound showed a 30 day survivors of 0. Besides, the EC50 with L1210 [5] was found to be 310 nM. In the experiment filed under Mus musculus [6], the ILS came out at 18%.
`C[C@]12C[C@H](O)[C@H]3[C@@H](CCC4=CC(=O)CC[C@@]43C)[C@@H]1CC[C@@H]2C(=O)COP(=O)(O)O.Nc1ccn([C@@H]2O[C@H](COP(=O)(O)O)[C@@H](O)[C@@H]2O)c(=O)n1`: the EC50 with L1210 [5] is 80 nM.
On the same count and under the same terms, next, `Nc1ccn([C@@H]2O[C@H](COP(=O)(O)O)[C@@H](O)[C@H]2O)c(=O)n1`: 50 nM.
In the experiment on L1210 [3], `Nc1ccn(C2O[C@H](COP(=O)(O)OP(=O)(O)OCC3CCCCC3)[C@@H](O)[C@@H]2O)c(=O)n1` (stereo partly drawn) returned a Hydrolysis of 80%. In addition, the EC50 in the experiment with L1210 [5] stood at 5600 nM.
`CC12CCC(=O)C=C1CCC1C2C(O)CC2(C)C1CC[C@@H]2C(=O)COP(=O)(O)OP(=O)(O)OC[C@H]1OC(n2ccc(N)nc2=O)[C@@H](O)[C@@H]1O` (stereo partly drawn): the Active dose range turned out to be 40 mg/kg/day in the experiment on Mus musculus [7] and 20 mg/kg/day in the experiment on Mus musculus [10]. For the same compound, the Optimal dose in the experiment filed under Mus musculus [1] was 60 mg/kg/day; with Mus musculus [11], 80 mg/kg/day. Also, the Weight change is -1.95 g mouse-1 on day 8 with Mus musculus [8] and -0.45 g mouse-1 on day 8 in the experiment listed under Mus musculus [2]. Besides, the ILS in the experiment with Mus musculus [9] turned out to be 152%; in the experiment listed under Mus musculus [6], 95%. In the experiment on L1210 [3], this compound came in with a Hydrolysis of 100%. In addition, the figures for the 30 day survivors in the experiment listed under Mus musculus [4] and in the experiment with Mus musculus [12] were 0 and 2, respectively. Moreover, the EC50 with L1210 [5] was determined as 90 nM.
On to `CC12CCC(=O)C=C1CCC1C2CCC2(C)C1CC[C@@H]2C(=O)COP(=O)(O)OP(=O)(O)OC[C@H]1OC(n2ccc(N)nc2=O)[C@@H](O)[C@@H]1O` (stereo partly drawn), for which the Optimal dose in the experiment listed under Mus musculus [1] came out at 20 mg/kg/day. In addition, the Weight change in the experiment listed under Mus musculus [2] is -3.73 g mouse-1 on day 8. Moreover, the Hydrolysis in the experiment with L1210 [3] stood at 100%. Also, the 30 day survivors in the experiment filed under Mus musculus [4] amounted to 0. In addition, in the experiment on L1210 [5], the EC50 was determined as 160 nM. Moreover, the ILS in the experiment filed under Mus musculus [6] was 22%.
With `Nc1ccn(C2O[C@H](COP(=O)(O)OCC3CCCCC3)[C@@H](O)[C@@H]2O)c(=O)n1` (stereo partly drawn), in the experiment listed under Mus musculus [1], the Optimal dose stood at 40 mg/kg/day. This compound also gave a Weight change in the experiment listed under Mus musculus [2] of -0.67 g mouse-1 on day 8. The Hydrolysis in the experiment with L1210 [3] is 0%. Moreover, the 30 day survivors in the experiment listed under Mus musculus [4] worked out at 0. Also, the EC50 in the experiment with L1210 [5] turned out to be 7000 nM. Besides, the ILS in the experiment filed under Mus musculus [6] was -5%.
`CC12CCC(=O)C=C1CCC1C2C(=O)CC2(C)C1CC[C@]2(O)C(=O)COP(=O)(O)OP(=O)(O)OC[C@H]1OC(n2ccc(N)nc2=O)[C@@H](O)[C@@H]1O` (stereo partly drawn): the Active dose range with Mus musculus [13] is 40 mg/kg/day. Moreover, in the experiment listed under Mus musculus [1], the Optimal dose amounted to 40 mg/kg/day. In addition, in the experiment filed under Mus musculus [2], the Weight change is reported as -0.78 g mouse-1 on day 8. Also, in the experiment with L1210 [3], the Hydrolysis worked out at 100%. This compound displayed a 30 day survivors in the experiment filed under Mus musculus [4] of 0. Besides, the EC50 with L1210 [5] is 80 nM. For the same compound, the ILS in the experiment filed under Mus musculus [6] is 36%.
Take `CC12CC(O)C3C4C=CC(=O)C=C4CCC3C1CC[C@]2(O)C(=O)COP(=O)(O)OP(=O)(O)OC[C@H]1OC(n2ccc(N)nc2=O)[C@@H](O)[C@@H]1O` (stereo partly drawn): the ILS in the experiment filed under Mus musculus [6] came out at 116%.
Still for that read-out and setting: next, `CC12CCC(=O)C=C1CCC1C2C(O)CC2(C)C1CC[C@]2(O)C(=O)COP(=O)(O)OP(=O)(O)OC[C@H]1OC(n2ccc(N)nc2=O)[C@@H](O)[C@@H]1O` (stereo partly drawn): 86%.
For `CC12CCC(=O)C=C1CCC1C2CCC2(C)C1CC[C@]2(O)C(=O)COP(=O)(O)OP(=O)(O)OC[C@H]1OC(n2ccc(N)nc2=O)[C@@H](O)[C@@H]1O` (stereo partly drawn), the Active dose range in the experiment on Mus musculus [14] came out at 20 mg/kg/day. For the same compound, the Optimal dose in the experiment listed under Mus musculus [1] came out at 60 mg/kg/day. Further, the Weight change in the experiment filed under Mus musculus [2] is -2.15 g mouse-1 on day 8. The Hydrolysis with L1210 [3] came out at 100%. For the same compound, the 30 day survivors in the experiment filed under Mus musculus [4] is 0. Further, the EC50 in the experiment with L1210 [5] is 20 nM. For the same compound, the ILS in the experiment filed under Mus musculus [6] was determined as 33%.
Turning to `CCCCCCCCCCCCCCCCOP(=O)(O)OP(=O)(O)OC[C@H]1OC(n2ccc(N)nc2=O)[C@@H](O)[C@@H]1O` (stereo partly drawn), the Active dose range in the experiment on Mus musculus [14] amounted to 20 mg/kg/day. Further, the Optimal dose in the experiment filed under Mus musculus [1] amounted to 40 mg/kg/day. In the experiment filed under Mus musculus [2], this compound had a Weight change of 2.92 g mouse-1 on day 8. The Hydrolysis in the experiment on L1210 [3] is on record as 80%. Moreover, the 30 day survivors in the experiment listed under Mus musculus [4] was found to be 0. The EC50 with L1210 [5] came out at 4300 nM. In addition, the ILS in the experiment filed under Mus musculus [6] stood at 38%.
Take `Nc1ccn(C2O[C@H](COP(=O)(O)OCCCl)[C@@H](O)[C@@H]2O)c(=O)n1` (stereo partly drawn): the Hydrolysis in the experiment on L1210 [3] is 2%. The EC50 with L1210 [5] was 3130 nM.
In turn, `Nc1ccn(C2O[C@H](COP(=O)(O)OCC34CC5CC(CC(C5)C3)C4)[C@@H](O)[C@@H]2O)c(=O)n1` (stereo partly drawn) came in with a Hydrolysis in the experiment on L1210 [3] of 9%. The EC50 with L1210 [5] is 1250 nM.
In the case of `Nc1ccn([C@@H]2O[C@H](CO)[C@@H](O)[C@@H]2O)c(=O)n1` [CYTARABINE], the results for the ILS in the experiment listed under Mus musculus [15] and in the experiment filed under Mus musculus [6] were 138% and 63%, respectively. Also, the 30 day survivors in the experiment filed under Mus musculus [16] and in the experiment listed under Mus musculus [4] was 1 in each case. Moreover, the Optimal dose in the experiment listed under Mus musculus [1] and in the experiment on Mus musculus [11] was 9.2 mg/kg/day each time. Also, the Weight change with Mus musculus [8] was -4.56 g mouse-1 on day 8; in the experiment filed under Mus musculus [2] it was -2.66 g mouse-1 on day 8. The Active dose range in the experiment on Mus musculus [17] and with Mus musculus [18] was 5 mg/kg/day in each case. Besides, the EC50 in the experiment with L1210 [5] turned out to be 190 nM.
